Test results as given in PMC2587450 (International journal of cancer. Journal international du …, 2008).

Columns and labels:
[1] = cited from earlier work
[2] = tested on: MV3 melanoma-induced angiogenesis; assay: MV3 tumor-induced angiogenesis in quail embryonic CAM; assay type: in vivo, Japanese quail (Coturnix coturnix japonica); details: MV3 on quail CAM, 20 μg daily, day 12
Summary of the method: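 Japanese quail eggs ethanol-cleaned, kept at 37°C without CO₂ to embryonic day 3, then opened and contents moved to 6-well plates at 37°C. Day 6: MV3 cells (1 × 10⁷/50 μl PBS) applied onto CAM; after 24 h growth, 20 μg test compound per 50 μl PBS daily. Tumors excised and weighed; remaining membrane slide-mounted, fractal dimension (Df) measured in square area opposite the tumor.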

α1β1 integrin = details: reduced disulfide bonds, cysteines blocked with vinylpyridine; cited from earlier work
[3] = assay type: in vivo, mouse; details: mice
dHMVEC [4] = assay: dHMVEC proliferation assay; assay type: cell-based, human; details: BrdUrd, induced by 2% FBS or 50 ng/ml hrVEGF or vpVEGF, 2 μM obtustatin for VEGF
MV3 = assay: Apoptosis in MV3 melanoma cell line; assay type: cell-based; details: MV3 human melanoma cell line (data not shown)
[5] = assay type: in vivo, mouse; details: mice, Western blot, variety of time intervals
B16F10 = assay: Apoptosis in B16F10 melanoma cell line; assay type: cell-based; details: B16F10 mouse melanoma cell line (data not shown)
dHMVEC [6] = assay: Apoptosis assays in dHMVEC; assay type: cell-based, human; details: 2 μM
Summary of the method: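 Primary adult dermal microvascular endothelial cells (passages 5–8, complete EBM-2). Annexin V: 2 μM test compound 16 h in complete EBM-2, cells detached, annexin V-FITC stained, two-colour flow cytometry within 1 h. Caspase 3: ±2 μM 16 h in complete medium, vincristine 50 μg/ml as positive control, lysates read by colorimetric ELISA at 450 nm. Morphology: 90% confluent cells, 2 μM 24 h, 2% paraformaldehyde-fixed, phase contrast 200×.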

B16F10 mouse melanoma = assay: B16F10 melanoma growth in syngeneic C57BL/6 mice; assay type: in vivo; details: for effect on tumor growth, i.p. route: B16F10 melanoma model
Summary of the method: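 Daily caliper volumes (width² × length × 0.52). Formalin-fixed paraffin 5-μm sections: anti-von Willebrand factor vessels counted in 10 high-power fields (400×) and averaged, blinded, 3 investigators; colorimetric TUNEL; S.D. from 5 animals.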

Compound | half life time [1] | tumor-induced angiogenesis, angiogenesis index as fractal dimension (Df) [2] | change of activity against α1β1 integrin versus native obtustatin (α1β1 integrin) | behavioral signs and body weight ([3]; single i.v. doses up to 20 mg/kg, 10 days observation) | H&E sections of liver ([3]; single i.v., 10 mg/kg and 20 mg/kg groups, after 10 days) | H&E sections of spleen ([3]; single i.v., 20 mg/kg group, after 10 days) | H&E sections of brain, lung, kidney, liver and spleen ([3]; single i.v., all concentrations up to 7 mg/kg, after 10 days) | endothelial cell proliferation (dHMVEC [4]) | apoptosis induction (MV3) | detection in blood plasma after i.p. injection [5] | apoptosis induction (B16F10) | caspase 8, fluorescent ELISA and Western blot (dHMVEC [6]; 2 hours) | caspase 3, colorimetric ELISA and Western blot (dHMVEC [6]; 16 hours (ELISA)) | annexin V binding (early apoptosis), flow cytometry (dHMVEC [6]; 16 hours, complete EBM-2 media) | cell morphology (dHMVEC [6]; 24 hours, complete medium with 5% FBS) | effect on tumor growth, i.p. route (B16F10 mouse melanoma; 2.5 mg/kg i.p. (data not shown)) | effect on tumor growth, i.p. route (B16F10 mouse melanoma; 5 mg/kg i.p. (data not shown)) | vessel number in paraffin sections of tumor (anti-von Willebrand factor) (B16F10 mouse melanoma; B16F10 melanoma, obtustatin treated animals vs control) | TUNEL staining of endothelial cells in tumor sections (B16F10 mouse melanoma; B16F10 melanoma, obtustatin-treated animals) | body weight during multiple injections (B16F10 mouse melanoma; melanoma experiments in mice, 5 and 2.5 mg/kg i.v., multiple injections)
O=c1[nH]cc(F)c(=O)[nH]1 [5-fluorouracil (5-FU), 5-fluorouracil] | about 100 minutes | – | – | – | – | – | – | – | – | – | – | – | – | – | – | – | – | – | – | –
Ethylpyridylated(EP)-obtustatin [EP-obtustatin] | – | no activity | over four orders of magnitude decreasing activity | – | – | – | – | – | – | – | – | – | – | – | – | – | – | – | – | –
obtustatin | – | significantly diminished | – | did not reveal any toxic side effects | small areas of inflammations and necrotic patches in liver | significant necrotic patches in all animals | no effects | potent inhibitor of endothelial cell proliferation | no apoptotic properties | not detectable | no apoptotic properties | appears to be activated | release of caspase 3 | annexin V binds to the surface of dHMVEC | typical apoptotic morphology | no effect on tumor growth | only slightly, close to no significant ratio tumor suppression | significant reduction of vessel number | positive staining of DNA strand breaks | did not show any changes in body weight
